Arrestin-AP2 inh: blocks beta-arrestin peptide binding to AP2 adaptin | inhibition, % at 10 µM | FITC-arrestin peptide / GST-AP2 beads, flow cytometry; AP2 beta2 appendage carries R879A mutation | 340,000 tested, 0.31% active;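 active means inhibition above a set limit, near 3 SD of compounds lacking own fluorescence, cut at about 54% in these data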
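Material – GST-tagged AP2 beta2-adaptin appendage (R879A) on 4 µm glutathione beads · Probe or stimulus – fluorescein-tagged arrestin peptide at 50 nM final · Timing – 12 min plus 1 h, RT · Detection – bead flow cytometry, FITC channel · Read-out basis – inhibition as reduced fluorescein signal on beads, percent · Medium – PBS plus Tween 20 (0.05%) and BSA (0.1%)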
APOBEC3G inh: inhibitors of human APOBEC3G DNA deaminase; Q9HC16; recombinant A3G, ssDNA deamination FAM/TAMRA fluorescence; inhibition, % at 20 µM; 330,000 tested, 0.28% active;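 active means inhibition of at least 40% at 20 µM, with no more than 30% in the related APOBEC3A deaminase screen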
UCH37 inh: human UCH37 deubiquitinating enzyme inhibition; Q9Y5K5; purified proteasome/UCH37, Ub-AMC cleavage fluorescence; inhibition, % (no concentration beside the values); 330,000 tested, 0.33% active;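 active means mean inhibition over replicate wells above about 20%, limit read from the data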
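Test system – human UCH37 enzyme supplied as purified proteasome complex · Incubation – 30 min preincubation with enzyme, 25 min cleavage at room temperature · Detection – AMC fluorescence from Ub-AMC cleavage, excitation 355 nm, emission 460 nm · Benchmarks – no-proteasome wells (full inhibition) and compound-free wells (no inhibition)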
AHR activator: activates the human aryl hydrocarbon receptor; AHR-responsive luciferase reporter cells, luminescence; activation, % at 5 µM; 320,000 tested, 2.5% active; in the data active means activation above about 47%
Target sequence (P35869 whole entry, looked up): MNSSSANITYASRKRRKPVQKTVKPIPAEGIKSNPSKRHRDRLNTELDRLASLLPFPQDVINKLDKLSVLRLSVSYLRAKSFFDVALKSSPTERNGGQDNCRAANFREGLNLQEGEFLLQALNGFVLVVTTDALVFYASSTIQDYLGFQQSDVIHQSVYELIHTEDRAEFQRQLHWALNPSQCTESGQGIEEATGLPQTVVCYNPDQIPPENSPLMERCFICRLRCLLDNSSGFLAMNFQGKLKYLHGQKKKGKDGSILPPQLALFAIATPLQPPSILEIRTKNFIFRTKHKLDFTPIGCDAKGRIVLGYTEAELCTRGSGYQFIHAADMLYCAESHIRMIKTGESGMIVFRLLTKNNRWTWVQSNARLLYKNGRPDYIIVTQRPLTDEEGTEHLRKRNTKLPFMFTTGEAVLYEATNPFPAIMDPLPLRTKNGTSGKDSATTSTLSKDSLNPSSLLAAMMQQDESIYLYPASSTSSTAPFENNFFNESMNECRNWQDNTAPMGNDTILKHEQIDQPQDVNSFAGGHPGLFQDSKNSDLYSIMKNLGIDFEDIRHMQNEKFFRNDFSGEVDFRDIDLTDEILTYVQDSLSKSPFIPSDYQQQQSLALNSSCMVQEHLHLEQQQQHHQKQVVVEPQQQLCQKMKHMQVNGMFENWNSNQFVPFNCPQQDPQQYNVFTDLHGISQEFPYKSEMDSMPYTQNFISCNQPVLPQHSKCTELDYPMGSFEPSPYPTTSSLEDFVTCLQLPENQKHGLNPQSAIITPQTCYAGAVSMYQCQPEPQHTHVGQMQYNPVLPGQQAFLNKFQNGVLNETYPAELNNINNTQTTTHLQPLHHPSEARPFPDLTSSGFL
A3A deaminase: blocks human APOBEC3A ssDNA deamination | 330,000 tested, 0.41% active | recombinant A3A, FAM/TAMRA ssDNA deamination fluorescence | inhibition, % at 20 µM | AID 493011;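 active means at least 40% inhibition at 20 µM here, with at most 30% in a related deaminase screen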
PolyA inhibitor: blocks polyadenylation in yeast reporter cells; S. cerevisiae SKY197-pL101 polyadenylation reporter, beta-gal luminescence; efflux-impaired pdr1/pdr3 knockout yeast; score 100 = 6 SD above DMSO; activity score, % at 12 µM; 300,000 tested, 0.02% active;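 active means lowest replicate activity score at least 50, where 100 means six control SD above control mean; inconclusive means lowest score under 50 but half or more replicates reach 50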;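 further: yeast exposed to compound for 9 h at 30 °C; higher score means more reporter readthrough which indicates perturbed polyadenylation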
Numbers stand for hits; i = inactive; ? = inconclusive; nt = no result shown. Compounds with a hit are over-represented: about 3.4% of the library has one in this group of screens.

SMILES	Arrestin-AP2 inh	APOBEC3G inh	UCH37 inh	AHR activator	A3A deaminase	PolyA inhibitor
N/C(=N\OC(=O)c1cccc(Br)c1)c1ccccc1	i	i	i	74.2	i	i
Oc1nc(Nc2ccc(F)cc2)sc1/C=C1\C=Nc2ccccc21	i	i	nt	122	i	i
COC(=O)c1ccc2c(c1)C(C)(C)C(/C=C/c1ccc(O)cc1)=[N+]2C	i	i	i	i	i	i
Cc1cc(C)cc(OCC(=O)ON=C(N)c2ccccn2)c1	nt	nt	i	nt	nt	nt
COc1ccc(-c2cn[nH]c2-c2ccc(OCc3ccc([N+](=O)[O-])cc3)cc2O)cc1	i	i	i	51.1	i	i
O=C(O)c1cccc(NN=Cc2cccnc2)c1	nt	nt	i	nt	nt	nt
NC(COc1ccc(Cl)cc1Cl)=NO	nt	nt	i	nt	nt	nt
Cc1ccc(NC(=S)C2=C(O)c3sccc3N(C)S2(=O)=O)cc1	i	i	24	i	i	i
Cn1c(=NNC(=O)C2CCCCC2)sc2ccccc21	nt	nt	i	nt	nt	nt
COc1ccc(-c2cc(-c3ccccc3)nc(SCC(=O)Nc3nccs3)c2C#N)cc1	i	i	nt	i	i	i
CCOC(=O)c1c(NC(=O)C2CCCO2)sc(C(N)=O)c1C (stereo not drawn)	i	i	i	i	i	i
Cc1sc2nc(-c3cccnc3)[nH]c(=O)c2c1-c1ccccc1	i	i	i	63	i	i
COc1ccc(CNc2ccc3cn[nH]c3c2)c(OC)c1OC	i	i	21.7	i	i	i
CCCCCCCC(=O)NN=Cc1ccc([N+](=O)[O-])o1	nt	nt	i	nt	nt	nt
COc1cc(C=NNC(=O)Cc2csc(C)n2)ccc1OCC(C)C	nt	nt	i	nt	nt	nt
Cn1/c(=N/NC(=O)c2ccccc2Br)sc2ccccc21	i	i	nt	47.5	i	i
Cc1cc(C)c(C#N)c(Sc2ccccc2N)n1	i	i	i	49	i	i
CC(CC(=O)NCCCN1CCOCC1)=NNC(=O)COc1ccc(Cl)cc1	nt	nt	i	nt	nt	nt
CCC(=NNc1ccc([N+](=O)[O-])cc1[N+](=O)[O-])c1ccc(O)cc1	nt	nt	i	nt	nt	nt
O=C(Cn1cc(C(F)(F)F)ccc1=O)NN=Cc1ccccc1O	nt	nt	i	nt	nt	nt
CCOC(=O)c1c(C)[n+]([O-])c2ccc3c(non3O)c12	i	i	i	i	i	i
S=C(Nc1ccc2c(c1)OCO2)Nc1ccc2c(c1)OCO2	i	i	i	68	i	i
COc1ccc(C)cc1NC(=O)n1ncc2cc(Cl)ccc21	i	i	i	56	i	i
COc1ccc(CCn2c(SCCN3CCCCC3)nc3ccccc3c2=O)cc1OC	i	i	i	i	i	i
CCCCC(O)=NS(=O)(=O)c1ccc(N=NN(C)C)cc1	nt	nt	i	nt	nt	nt
SMILES	Arrestin-AP2 inh	APOBEC3G inh	UCH37 inh	AHR activator	A3A deaminase	PolyA inhibitor
COc1ccc2c(c1)C1=NN(/C(C)=C/C(C)=O)C(c3cccc(F)c3)C1CC2 (stereo not drawn)	i	i	i	97	i	i
Cc1[nH]n(-c2ccccc2)c(=O)c1C=NNC(=O)c1ccc(O)cc1O	nt	nt	i	nt	nt	nt
COc1ccc(C(=O)Nc2cc(Cl)ccc2OC(=O)c2ccc(OC)cc2)cc1	i	i	i	i	i	i
O=C(NN=Cc1ccc(O)c(O)c1)NC12CC3CC(CC(C3)C1)C2	nt	nt	i	nt	nt	nt
O=C(O)c1cccc(Cn2c(Cl)c(C=NNC(=O)c3ccccc3O)sc2=O)c1	nt	nt	i	nt	nt	nt
Cc1nc(C)c(-c2csc(Nc3cccc(O)c3)n2)s1	i	i	i	i	i	i
O=C(O)c1ccc(/C=N/NC(=O)c2cc(-c3ccc4c5c(cccc35)CC4)n[nH]2)cc1	i	i	nt	78	i	i
CCCCn1nnnc1SCC(=O)Nc1ccc(N(C)C)cc1	i	i	i	71	i	i
COc1ccccc1/C=C(/CC(=O)NCc1ccc2c(c1)OCO2)c1nc2ccccc2s1	i	i	i	81	i	i
Oc1ccc2ccccc2c1N=Nc1ccccc1F	i	i	i	50	i	i
O=C(Nc1ccccc1)c1ncoc1-c1ccc(Cl)cc1	i	i	i	57	i	i
Cc1cc(=O)[nH]c(NN=Cc2sccc2C)n1	nt	nt	i	nt	nt	nt
CCc1cc2ccc(C)cc2nc1SCC(=O)N1CCN(C(=O)c2ccco2)CC1	i	i	i	52	i	i
O=S(=O)(c1ccccc1)C1(C2CC(c3ccccc3)=NO2)CC(O)C1 (stereo not drawn)	i	i	28	i	i	i
O=[N+]([O-])c1ccc(O)c(Nc2ncnc3ccc(Br)cc23)c1	i	i	i	75	i	i
CCOc1ccccc1Nc1cc(C)nc2ccc(C)cc12	i	i	i	47.6	i	i
CCn1c(-c2cc(-c3ccccc3)sc2N)n[nH]c1=S	i	i	i	73	i	i
COC(=O)N/N=C/c1cn(Cc2ccc(Cl)cc2Cl)c2ccccc12	i	i	nt	70.6	i	i
CCCSc1ccc2nc(NC(=O)OC)[nH]c2c1	i	i	i	54	i	i
COc1cc(NC(=O)c2cc(C(C)C)on2)c(OC)cc1Cl	i	i	i	74.3	i	i
NC(=O)c1c(NC(=O)c2ccco2)sc2c1CCC2	i	i	i	75.9	i	i
CCCCOc1ccc(C(=O)NCC(=O)NNC(=O)C2COc3ccccc3O2)cc1 (stereo not drawn)	i	i	i	i	i	nt
O=c1cc(-c2cccc(F)c2)[nH]c2ccccc12	i	i	i	61	i	i
O=C(COc1ccccc1/C=C1\SC(=O)NC1=O)Nc1ccc(F)cc1	i	i	i	98	i	i
Cc1cc2n(n1)C(c1ccc(N(C)C)cc1)Nc1ccccc1-2 (stereo not drawn)	i	i	i	82.1	i	i
SMILES	Arrestin-AP2 inh	APOBEC3G inh	UCH37 inh	AHR activator	A3A deaminase	PolyA inhibitor
NNC(=O)c1nc(Cl)c(Cl)c(N)c1Cl	i	i	i	77	i	i
Cc1ccc(C=NNC(=O)c2cccs2)o1	nt	nt	i	nt	nt	nt
Cc1cc(=O)n2nc(N3CCC(C(=O)N4CCN(Cc5ccccc5)CC4)CC3)sc2n1	i	i	24	i	i	i
CCOC(=O)C1CCN(C(=O)c2ccccc2NC(=O)c2ccc(Cl)cc2)CC1	i	i	i	i	i	i
COC(=O)/C(=C/Nc1cccc2ccccc12)[N+](=O)[O-]	i	i	i	61.7	i	i
O=C(C1=NN[C@@H]2C(=O)N(c3cccc(C(F)(F)F)c3)C(=O)[C@H]12)c1ccc2ccccc2n1	i	i	i	i	i	i
CCCCC(=O)Nc1nc(C)c(-c2csc(Nc3ccccc3OC)n2)s1	i	i	i	77	i	i
COc1cc(/C=C2\C(=O)NN(c3ccccc3)C2=O)cc([N+](=O)[O-])c1O	i	i	21	i	i	i
COc1cc(C=NNC(=O)CC#N)ccc1OC/C=C/c1ccccc1	nt	nt	i	nt	nt	nt
O=C(CNc1cccc(C(F)(F)F)c1)NN=Cc1cccc(Br)c1	nt	nt	i	nt	nt	nt
COc1ccc(-c2cc3cc(OC)c(OC)cc3c(C)n2)cc1	i	i	i	82	i	i

Source: PubChem BioAssay
